Active and inactive are the calls of the source. The rule behind the calls is not given here.
Key:
[1] = target: Glutamate receptor ionotropic, NMDA 2B (Rattus norvegicus) (UniProt Q00960); experiment: Displacement of [3H]ifenprodil from rat brain membrane NR2B receptor relative to ifenprodil
[2] = target: Glutamate receptor ionotropic, NMDA 2B (Rattus norvegicus, UniProt Q00960); experiment: Displacement of [3H]ifenprodil from rat brain membrane NR2B receptor
[3] = target: T1, Glutamate NMDA receptor; GRIN1/GRIN2B (Homo sapiens, UniProt Q05586+Q13224); experiment: Inhibition of N-terminal domain truncated NR1/NR2B receptor expressed in xenopus oocytes assessed as effect on L-glutamate and glycine-induced current response upto 100 uM; type: cell-based; conditions: Oocyte
[4] = target: T2, Glutamate NMDA receptor; GRIN1/GRIN2A (Homo sapiens, UniProt Q05586+Q12879); experiment: Activity at NR1/NR2A receptor expressed in xenopus oocytes assessed as Inhibition of L-glutamate and glycine-induced current response at 100 uM; type: cell-based; conditions: Oocyte
[5] = Stability in frogs Ringer buffer in presence of N-acetyl cysteine methyl ester by HPLC; type: physicochemical; conditions: frog's Ringer buffer with N-acetyl cysteine methyl ester
In short: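 Half-life in frog's Ringer buffer, pH 7.4, followed by HPLC peak-area decrease over time in presence of excess N-acetyl cysteine methyl ester; NACME and compound levels varied per run (mM range); reactivity also expressed in relative terms.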

[6] = Stability in frogs Ringer buffer by HPLC; type: physicochemical; conditions: frog's Ringer buffer
[7] = target: T1, Glutamate NMDA receptor; GRIN1/GRIN2B; experiment: Inhibition of NR1/NR2B receptor expressed in xenopus oocytes assessed as effect on L-glutamate and glycine-induced current response; type: cell-based, Oocyte
In short: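 Two-electrode voltage clamp on Xenopus oocytes expressing wild-type NR1/NR2B receptors. NMDA currents were evoked with saturating L-glutamate plus glycine. The compound was applied during an ongoing NMDA response, and the change in current amplitude it induced was measured.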

[8] = target: T1, Glutamate NMDA receptor; GRIN1/GRIN2B; experiment: Inhibition of NR1/NR2B receptor expressed in xenopus oocytes assessed as effect on L-glutamate and glycine-induced current response relative to ifenprodil; type: cell-based; conditions: Oocyte
In short: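 Two-electrode voltage clamp on Xenopus oocytes expressing wild-type NR1/NR2B. Currents evoked by saturating L-glutamate plus glycine, 100 µM each; compound applied during the NMDA response and change in current size measured.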

[9] = target: T2, Glutamate NMDA receptor; GRIN1/GRIN2A; experiment: Activity at NR1/NR2A receptor expressed in xenopus oocytes assessed as effect on L-glutamate and glycine-induced current response; type: cell-based, Oocyte
[10] = target: T1, Glutamate NMDA receptor; GRIN1/GRIN2B; experiment: Inhibition of N-terminal domain truncated NR1/NR2B receptor expressed in xenopus oocytes assessed as effect on L-glutamate and glycine-induced current response; type: cell-based, Oocyte
[11] = target: T1, Glutamate NMDA receptor; GRIN1/GRIN2B; experiment: Inhibition of NR1/NR2B receptor expressed in xenopus oocytes assessed as effect on L-glutamate and glycine-induced current response at 10 uM; type: cell-based; conditions: Oocyte
[12] = target: T2, Glutamate NMDA receptor; GRIN1/GRIN2A; experiment: Inhibition of NR1/NR2A receptor expressed in xenopus oocytes assessed as effect on L-glutamate and glycine-induced current response; type: cell-based, Oocyte

Glutamate receptor ionotropic, NMDA 2B, sequence (Q00960 whole entry, the tested form may be a part): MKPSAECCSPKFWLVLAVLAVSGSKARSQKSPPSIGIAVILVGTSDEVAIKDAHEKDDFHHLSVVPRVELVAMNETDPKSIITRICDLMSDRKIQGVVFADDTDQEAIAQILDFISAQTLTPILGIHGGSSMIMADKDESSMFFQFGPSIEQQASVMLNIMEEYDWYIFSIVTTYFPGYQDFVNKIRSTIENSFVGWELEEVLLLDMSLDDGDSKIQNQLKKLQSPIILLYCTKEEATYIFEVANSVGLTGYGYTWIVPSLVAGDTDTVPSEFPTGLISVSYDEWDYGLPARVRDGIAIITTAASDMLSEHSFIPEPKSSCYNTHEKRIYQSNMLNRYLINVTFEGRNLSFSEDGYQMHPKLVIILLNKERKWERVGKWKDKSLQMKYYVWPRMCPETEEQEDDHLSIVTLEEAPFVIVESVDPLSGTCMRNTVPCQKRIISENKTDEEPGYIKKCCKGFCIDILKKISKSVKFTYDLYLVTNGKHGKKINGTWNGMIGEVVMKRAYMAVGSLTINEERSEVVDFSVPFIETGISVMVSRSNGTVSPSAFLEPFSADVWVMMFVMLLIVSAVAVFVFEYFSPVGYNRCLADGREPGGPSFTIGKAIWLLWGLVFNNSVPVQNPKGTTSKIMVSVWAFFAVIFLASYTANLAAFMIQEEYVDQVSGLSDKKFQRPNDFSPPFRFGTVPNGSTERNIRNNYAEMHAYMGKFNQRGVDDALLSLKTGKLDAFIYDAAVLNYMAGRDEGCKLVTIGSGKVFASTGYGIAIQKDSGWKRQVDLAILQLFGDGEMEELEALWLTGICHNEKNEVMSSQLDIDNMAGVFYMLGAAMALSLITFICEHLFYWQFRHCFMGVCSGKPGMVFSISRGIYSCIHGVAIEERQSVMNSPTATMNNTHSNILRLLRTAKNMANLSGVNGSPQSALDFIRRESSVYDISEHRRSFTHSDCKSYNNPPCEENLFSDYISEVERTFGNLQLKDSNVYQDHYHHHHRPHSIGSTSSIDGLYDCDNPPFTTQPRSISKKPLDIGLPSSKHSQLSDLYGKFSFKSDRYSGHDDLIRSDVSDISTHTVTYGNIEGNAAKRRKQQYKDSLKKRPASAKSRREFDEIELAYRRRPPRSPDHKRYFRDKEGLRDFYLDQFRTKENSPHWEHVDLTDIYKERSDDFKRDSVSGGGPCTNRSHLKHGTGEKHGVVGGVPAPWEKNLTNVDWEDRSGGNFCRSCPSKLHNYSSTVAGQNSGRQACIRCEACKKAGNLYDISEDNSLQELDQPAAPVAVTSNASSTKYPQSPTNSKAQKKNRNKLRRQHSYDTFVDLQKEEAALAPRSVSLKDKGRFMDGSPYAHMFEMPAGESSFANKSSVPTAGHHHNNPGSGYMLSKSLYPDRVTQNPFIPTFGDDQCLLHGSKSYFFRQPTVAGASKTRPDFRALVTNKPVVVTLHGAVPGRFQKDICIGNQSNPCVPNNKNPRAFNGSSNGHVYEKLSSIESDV
Glutamate receptor ionotropic, NMDA 2B (Rattus norvegicus), sequence (Q00960 27-1482 limits assumed): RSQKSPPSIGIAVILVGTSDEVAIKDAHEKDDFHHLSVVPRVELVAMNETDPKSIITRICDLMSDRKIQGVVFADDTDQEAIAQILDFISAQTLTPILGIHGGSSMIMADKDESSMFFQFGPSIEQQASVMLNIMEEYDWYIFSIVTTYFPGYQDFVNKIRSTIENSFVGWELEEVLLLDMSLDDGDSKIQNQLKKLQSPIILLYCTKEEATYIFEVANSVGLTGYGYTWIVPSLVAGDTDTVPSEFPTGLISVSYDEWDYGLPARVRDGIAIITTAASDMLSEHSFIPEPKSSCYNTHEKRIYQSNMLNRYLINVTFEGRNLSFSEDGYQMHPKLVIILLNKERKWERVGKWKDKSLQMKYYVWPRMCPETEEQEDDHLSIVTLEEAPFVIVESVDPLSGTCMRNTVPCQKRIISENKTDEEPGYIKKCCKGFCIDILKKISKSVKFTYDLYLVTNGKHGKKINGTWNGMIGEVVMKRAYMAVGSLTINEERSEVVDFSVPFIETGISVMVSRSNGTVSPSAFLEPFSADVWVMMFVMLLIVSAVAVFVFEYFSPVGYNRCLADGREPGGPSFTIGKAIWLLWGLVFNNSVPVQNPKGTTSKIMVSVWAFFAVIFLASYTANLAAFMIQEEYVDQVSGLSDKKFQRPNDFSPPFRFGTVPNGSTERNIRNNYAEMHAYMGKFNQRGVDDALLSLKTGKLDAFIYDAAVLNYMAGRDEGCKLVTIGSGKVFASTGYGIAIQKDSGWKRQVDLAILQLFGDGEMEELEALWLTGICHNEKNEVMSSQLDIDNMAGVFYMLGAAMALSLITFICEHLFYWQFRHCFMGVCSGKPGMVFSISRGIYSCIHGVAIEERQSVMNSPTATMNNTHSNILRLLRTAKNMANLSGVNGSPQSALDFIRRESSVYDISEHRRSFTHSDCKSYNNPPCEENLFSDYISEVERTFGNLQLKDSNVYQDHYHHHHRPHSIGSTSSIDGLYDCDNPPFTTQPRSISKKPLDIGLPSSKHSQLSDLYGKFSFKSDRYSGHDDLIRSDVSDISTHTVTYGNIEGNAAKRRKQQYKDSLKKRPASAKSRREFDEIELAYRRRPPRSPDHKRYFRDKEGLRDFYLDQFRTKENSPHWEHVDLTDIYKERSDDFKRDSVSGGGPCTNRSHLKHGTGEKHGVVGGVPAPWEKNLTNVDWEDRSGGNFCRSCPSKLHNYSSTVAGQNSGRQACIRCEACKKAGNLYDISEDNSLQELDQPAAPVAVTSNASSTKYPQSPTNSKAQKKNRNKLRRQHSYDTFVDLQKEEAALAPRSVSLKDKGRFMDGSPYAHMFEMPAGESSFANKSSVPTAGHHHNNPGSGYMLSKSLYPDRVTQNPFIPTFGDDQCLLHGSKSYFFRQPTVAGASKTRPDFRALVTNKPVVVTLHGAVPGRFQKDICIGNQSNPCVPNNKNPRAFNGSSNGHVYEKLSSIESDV

Row | Structure (SMILES) | Ratio [1] | Ki [2] | half-life [5] | half-life [6] | further results
1 | CC(C(O)c1ccc(N)cc1)N1CCC(Cc2ccccc2)CC1 (racemic; erythro) [listing 1 of 2 here] | 8.8 |  |  |  | 
2 | CC(C(=O)c1ccc(N)cc1)N1CCC(Cc2ccccc2)CC1 (stereo not given) | 1 | 58 nM |  |  | 
3 | O=C(CN1CCC(Cc2ccccc2)CC1)c1ccc(O)cc1 | 13 | 141 nM |  |  | 
4 | CC(C(O)c1ccc(N)cc1)N1CCC(Cc2ccccc2)CC1 (racemic; threo) [listing 1 of 2 here] |  | 300 nM |  |  | 
5 | C=C(CN1CCC(Cc2ccccc2)CC1)C(=O)c1ccc(OC)cc1 | 48 | 527 nM | 0.117 h | 5 h | Activity [3]: inactive; inhibition [4]: 11%; IC50 [7]: 70000 nM; Ratio IC50 [8]: 640; EC50 [9]: > 100000 nM
6 | C=C(CN1CCC(Cc2ccccc2)CC1)C(=O)c1ccc([N+](=O)[O-])cc1 | 23 | 248 nM | 1.03 h | 5 h | 
7 | CC(C(=O)c1ccc(NC(=O)CCl)cc1)N1CCC(Cc2ccccc2)CC1 (stereo not given) | 45 | 493 nM | 1.9 h | > 24 h | IC50 [10]: 230000 nM; inhibition [4]: 25%; IC50 [7]: 14000 nM; Ratio IC50 [8]: 130; EC50 [9]: > 100000 nM
8 | CC(C(O)c1ccc(N)cc1)N1CCC(Cc2ccccc2)CC1 (racemic; erythro) [listing 2 of 2 here] |  | 97 nM |  |  | 
9 | O=C(CN1CCC(Cc2ccc([N+](=O)[O-])cc2)CC1)c1ccc(O)cc1 | 18 | 200 nM |  |  | 
10 | CC(C(=O)c1ccc(N=C=S)cc1)N1CCC(Cc2ccccc2)CC1 (stereo not given) | 62 | 679 nM | 0.054 h | 20 h | inhibition [11]: 8%
11 | CC(C(O)c1ccc(N)cc1)N1CCC(Cc2ccccc2)CC1 (racemic; threo) [listing 2 of 2 here] | 27 |  |  |  | 
12 | Oc1ccc(C(O)CN2CCC(Cc3ccccc3)CC2)cc1 (stereo not given) | 16 | 62 nM |  |  | 
13 | CC(=O)Nc1ccc(C(=O)C(C)N2CCC(Cc3ccccc3)CC2)cc1 (stereo not given) | 10 | 107 nM |  |  | 
14 | O=C(CN1CCC(Cc2ccc(N=C=S)cc2)CC1)c1ccc(O)cc1 | 22 | 245 nM | 0.383 h | > 24 h | IC50 [10]: 570000 nM; IC50 [7]: 16000 nM; Ratio IC50 [8]: 145; IC50 [12]: 16000 nM; EC50 [9]: > 100000 nM

From ChEMBL document CHEMBL1145640 (Bioorg Med Chem Lett, 2008)
